This is an account of results in ChEMBL document CHEMBL3244394, “N7-Substituted 7-aminoactinomycin D analogues. Synthesis and biological properties” (J Med Chem, 1978).

Series [1] concerns P388. Nature of the series: Antitumor activity against mouse P388 cells allografted in BDF1 hybrid mouse assessed as increase of host life span at 800 ug/kg qd for 4 days. In kind it is functional. To be noted: P388, 96 h. Summed up: (§1)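 P388 leukemia, 10⁶ cells, implanted ip in male BDF₁ mice, seven per group. Compounds given in saline once daily on four successive days starting 1 day after implantation (qd 1-4).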

Series [2] can be described thus: Cytotoxicity against human CCRF-CEM cells. Format: cell-based. To be noted: read-out: ID50 (the source's name). Summed up: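 In vitro growth-inhibition assay on human lymphoblastic leukemia CCRF-CEM cells grown in suspension culture. The values are relative cytotoxicity.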
For series [3], the system named is P388. In words: Antitumor activity against mouse P388 cells allografted in BDF1 hybrid mouse assessed as increase of host life span at 200 ug/kg qd for 4 days. Format: functional. Particulars: P388, 96 h. Summed up:
as §1

The subject of series [4] is P388. Nature of the series: Antitumor activity against mouse P388 cells allografted in BDF1 hybrid mouse assessed as increase of host life span at 1500 ug/kg qd for 4 days. In kind it is functional. Particulars: P388, 96 h. Summed up: as §1
The test system of series [5] is P388. Nature of the series: Antitumor activity against mouse P388 cells allografted in BDF1 hybrid mouse assessed as increase of host life span at 150 ug/kg qd for 4 days. Particulars: P388, 96 h. Format: functional. Summed up: as §1
Series [6] concerns P388. Nature of the series: Antitumor activity against mouse P388 cells allografted in BDF1 hybrid mouse assessed as increase of host life span at 500 ug/kg qd for 4 days. Format: functional. To be noted: P388, 96 h. Summed up:
as §1

Series [7] deals with P388. Nature of the series: Antitumor activity against mouse P388 cells allografted in BDF1 hybrid mouse assessed as increase of host life span at 225 ug/kg qd for 4 days. In kind it is functional. Particulars: P388, 96 h. Summed up:
as §1

Series [8] has as its system P388. In words: Antitumor activity against mouse P388 cells allografted in BDF1 hybrid mouse assessed as increase of host life span at 75 ug/kg qd for 4 days. Format: functional. Particulars: P388, 96 h. Summed up:
as §1

The test system of series [9] is P388. In words: Antitumor activity against mouse P388 cells allografted in BDF1 hybrid mouse assessed as increase of host life span at 450 ug/kg qd for 4 days. Format: functional. To be noted: P388, 96 h. Summed up:
as §1

Values after ≈ are worked out from the molar mass of the structure shown. *1 amine or outer side, *2 acyl side, *3 side chain or, on linkers, in order; H or OH if unused. Where a SMILES comes first, the peptide text is derived from it. Bridges are numbered along the chain shown (N, C = ends). Roman numbers before positions name the chains, in order. [ ]: non-standard residue; d: D form. Actinocin(9to1) = Cc1c2oc3c(C)ccc(C(=O)[*:1])c3nc-2c(C(=O)[*:2])c(N)c1=O; NMeV = CN[C@H](C(=O)O)C(C)C; Sar = CNCC(=O)O

As to `Cc1c2oc3c(C)c(NCc4ccccc4)cc(C(=O)N[C@@H]4C(=O)N[C@H](C(C)C)C(=O)N5CCC[C@H]5C(=O)N(C)CC(=O)N(C)[C@@H](C(C)C)C(=O)O[C@@H]4C)c3nc-2c(C(=O)N[C@@H]2C(=O)N[C@H](C(C)C)C(=O)N3CCC[C@H]3C(=O)N(C)CC(=O)N(C)[C@@H](C(C)C)C(=O)O[C@@H]2C)c(N)c1=O`, the ILS (as a rule, how much longer treated animals lived than controls) at 0.8 mg/kg in series [1] turned out to be 108%. The CC50 in series [2] came to 0.25 µg/mL (≈ 0.184 µM).
On to `Cc1c2oc3c(C)c(NCc4ccco4)cc(C(=O)N[C@@H]4C(=O)N[C@H](C(C)C)C(=O)N5CCC[C@H]5C(=O)N(C)CC(=O)N(C)[C@@H](C(C)C)C(=O)O[C@@H]4C)c3nc-2c(C(=O)N[C@@H]2C(=O)N[C@H](C(C)C)C(=O)N3CCC[C@H]3C(=O)N(C)CC(=O)N(C)[C@@H](C(C)C)C(=O)O[C@@H]2C)c(N)c1=O`, for which, in [2], the CC50 is 0.26 µg/mL (≈ 0.193 µM). The ILS at 0.2 mg/kg in series [3] came to 90%.
In the same order, the values of `Cc1c2oc3c(C)c(NCc4ccc[nH]4)cc(C(=O)N[C@@H]4C(=O)N[C@H](C(C)C)C(=O)N5CCC[C@H]5C(=O)N(C)CC(=O)N(C)[C@@H](C(C)C)C(=O)O[C@@H]4C)c3nc-2c(C(=O)N[C@@H]2C(=O)N[C@H](C(C)C)C(=O)N3CCC[C@H]3C(=O)N(C)CC(=O)N(C)[C@@H](C(C)C)C(=O)O[C@@H]2C)c(N)c1=O` are 0.26 µg/mL (≈ 0.193 µM) and 90%.
Consider `CCCCCCCCNc1cc(C(=O)N[C@@H]2C(=O)N[C@H](C(C)C)C(=O)N3CCC[C@H]3C(=O)N(C)CC(=O)N(C)[C@@H](C(C)C)C(=O)O[C@@H]2C)c2nc3c(C(=O)N[C@@H]4C(=O)N[C@H](C(C)C)C(=O)N5CCC[C@H]5C(=O)N(C)CC(=O)N(C)[C@@H](C(C)C)C(=O)O[C@@H]4C)c(N)c(=O)c(C)c-3oc2c1C`, for which the CC50 in series [2] worked out at 0.27 µg/mL (≈ 0.195 µM). Also, in series [4], the ILS at 1.5 mg/kg worked out at 73%.
Turning to `Cc1c2oc3c(C)c(N)cc(C(=O)N[C@@H]4C(=O)N[C@H](C(C)C)C(=O)N5CCC[C@H]5C(=O)N(C)CC(=O)N(C)[C@@H](C(C)C)C(=O)O[C@@H]4C)c3nc-2c(C(=O)N[C@@H]2C(=O)N[C@H](C(C)C)C(=O)N3CCC[C@H]3C(=O)N(C)CC(=O)N(C)[C@@H](C(C)C)C(=O)O[C@@H]2C)c(N)c1=O`, the ILS at 0.15 mg/kg in [5] is 164%. Further, in series [2], the CC50 came out at 0.085 µg/mL (≈ 0.0669 µM).
As to `Cc1c2oc3c(C)c(NCc4ccc(Cl)c(Cl)c4)cc(C(=O)N[C@@H]4C(=O)N[C@H](C(C)C)C(=O)N5CCC[C@H]5C(=O)N(C)CC(=O)N(C)[C@@H](C(C)C)C(=O)O[C@@H]4C)c3nc-2c(C(=O)N[C@@H]2C(=O)N[C@H](C(C)C)C(=O)N3CCC[C@H]3C(=O)N(C)CC(=O)N(C)[C@@H](C(C)C)C(=O)O[C@@H]2C)c(N)c1=O`, in series [6], the increase in life span (ILS) at 0.5 mg/kg is 192%. Besides, the CC50 in [2] was found to be 0.22 µg/mL (≈ 0.154 µM).
For `Cc1c2oc3c(C)c(NCc4ccc(C(=O)O)cc4)cc(C(=O)N[C@@H]4C(=O)N[C@H](C(C)C)C(=O)N5CCC[C@H]5C(=O)N(C)CC(=O)N(C)[C@@H](C(C)C)C(=O)O[C@@H]4C)c3nc-2c(C(=O)N[C@@H]2C(=O)N[C@H](C(C)C)C(=O)N3CCC[C@H]3C(=O)N(C)CC(=O)N(C)[C@@H](C(C)C)C(=O)O[C@@H]2C)c(N)c1=O` the same measures were 123% and 0.26 µg/mL (≈ 0.185 µM).
Turning to `Cc1c2oc3c(C)c(NCc4cccc(Oc5ccccc5)c4)cc(C(=O)N[C@@H]4C(=O)N[C@H](C(C)C)C(=O)N5CCC[C@H]5C(=O)N(C)CC(=O)N(C)[C@@H](C(C)C)C(=O)O[C@@H]4C)c3nc-2c(C(=O)N[C@@H]2C(=O)N[C@H](C(C)C)C(=O)N3CCC[C@H]3C(=O)N(C)CC(=O)N(C)[C@@H](C(C)C)C(=O)O[C@@H]2C)c(N)c1=O`, in series [2], the CC50 turned out to be 0.28 µg/mL (≈ 0.193 µM). Further, the ILS at 0.225 mg/kg in series [7] is 130%.
With `Cc1c2oc3c(C)ccc(C(=O)N[C@@H]4C(=O)N[C@H](C(C)C)C(=O)N5CCC[C@H]5C(=O)N(C)CC(=O)N(C)[C@@H](C(C)C)C(=O)O[C@@H]4C)c3nc-2c(C(=O)N[C@@H]2C(=O)N[C@H](C(C)C)C(=O)N3CCC[C@H]3C(=O)N(C)CC(=O)N(C)[C@@H](C(C)C)C(=O)O[C@@H]2C)c(N)c1=O` [DACTINOMYCIN] (I: T[dV]P[Sar][NMeV] / II: T[dV]P[Sar][NMeV]; ester I:1-I:C, II:1-II:C; linker I:N-II:N via Actinocin(9to1)), the CC50 in series [2] turned out to be 0.01 µg/mL (≈ 0.00797 µM). The ILS at 0.075 mg/kg in series [8] worked out at 122%.
On to `Cc1c2oc3c(C)c(NCc4ccc(C(F)(F)F)cc4)cc(C(=O)N[C@@H]4C(=O)N[C@H](C(C)C)C(=O)N5CCC[C@H]5C(=O)N(C)CC(=O)N(C)[C@@H](C(C)C)C(=O)O[C@@H]4C)c3nc-2c(C(=O)N[C@@H]2C(=O)N[C@H](C(C)C)C(=O)N3CCC[C@H]3C(=O)N(C)CC(=O)N(C)[C@@H](C(C)C)C(=O)O[C@@H]2C)c(N)c1=O`, for which the increase in life span (ILS) at 0.5 mg/kg in series [6] is 100%. Further, in [2], the CC50 turned out to be 0.26 µg/mL (≈ 0.182 µM).
As for `Cc1c2oc3c(C)c(NCc4ccccn4)cc(C(=O)N[C@@H]4C(=O)N[C@H](C(C)C)C(=O)N5CCC[C@H]5C(=O)N(C)CC(=O)N(C)[C@@H](C(C)C)C(=O)O[C@@H]4C)c3nc-2c(C(=O)N[C@@H]2C(=O)N[C@H](C(C)C)C(=O)N3CCC[C@H]3C(=O)N(C)CC(=O)N(C)[C@@H](C(C)C)C(=O)O[C@@H]2C)c(N)c1=O`, the ILS at 0.45 mg/kg in [9] worked out at 145%. Moreover, the CC50 in series [2] stood at 0.26 µg/mL (≈ 0.191 µM).
